Measurements published in ChEMBL document CHEMBL1649480, “Farnesol-induced apoptosis in Candida albicans” (2009).
Active and inactive are the calls of the source. The rule behind the calls is not given here.

What was measured:
Candida albicans [1] = assay: Upregulation of Heat shock protein 90 homologue expression in Candida albicans SC5314 at 40 uM after 24 hrs by MALDI-TOF MS; assay type: functional, organism-based
In short: (§1)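 Overnight YNB-glucose SC5314 culture, PBS-washed, adjusted to OD600 0.1 and treated 24 h with 40 or 200 μM farnesol (methanol in controls). Proteomes were compared with untreated cells by 2D SDS-PAGE and MALDI-TOF MS, searched against NCBI nonredundant database. Spots were counted as changed at ≥1.5-fold in three independent experiments.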

Candida albicans [2] = assay: Downregulation of G-beta-like protein expression in Candida albicans SC5314 at 40 uM after 24 hrs by MALDI-TOF MS; assay type: functional, organism-based; in short: as §1
Candida albicans [3] = assay: Upregulation of Putative mitochondrial aconitate hydratase expression in Candida albicans SC5314 at 40 uM after 24 hrs by MALDI-TOF MS; assay type: functional, organism-based
In short: (§2)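 SC5314 grown overnight at 30°C, 120 rpm, in yeast nitrogen base (pH 7.0) with 50 mM glucose. Cells were washed in PBS and adjusted to OD600 0.1, then treated 24 h with farnesol from a methanol dilution; controls received methanol. Proteomes of treated and untreated cells were compared by 2-D SDS-PAGE and MALDI-TOF MS, with ProFound searches of the NCBI nonredundant database. Spots changed at least 1.5-fold in three independent experiments were counted.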

Candida albicans [4] = assay: Downregulation of NADH:quinone oxidoreductase expression in Candida albicans SC5314 at 200 uM after 24 hrs by MALDI-TOF MS; assay type: functional, organism-based; in short: as §1
Candida albicans [5] = assay: Induction of apoptosis in Candida albicans SC5314 assessed as mitochondrial degradation at 100 uM after 3 hrs by Fluorescence analysis; assay type: functional
In short: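 Farnesol-exposed SC5314 (40, 100, 200 μM; methanol control, H2O2 positive control) stained with a MitoPT mitochondrial permeability transition dye per kit instructions. Cells imaged by confocal microscopy: red mitochondrial aggregates in healthy cells, dispersed green signal in apoptotic cells. Percentage of cells with degradation was recorded.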

Candida albicans [6] = assay: Upregulation of Putative mitochondrial […] expression in Candida albicans SC5314 at 200 uM after 24 hrs by MALDI-TOF MS; assay type: functional, organism-based; in short: as §2
Candida albicans [7] = assay: Induction of apoptosis in Candida albicans SC5314 assessed as cell death level at 100 uM after 3 hrs by Fluorescence analysis; assay type: functional
In short: (§3)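 Washed, OD600 0.1 SC5314 cells (overnight culture at 30°C in YNB pH 7.0 with 50 mM glucose) exposed 3 h to farnesol, with methanol vehicle and H2O2 controls. Stained 30 min in the dark with a mix of dichlorodihydrofluorescein diacetate, propidium iodide and calcofluor white, then PBS-washed. Confocal imaging; red propidium iodide-stained cells scored as a percentage of all cells.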

Candida albicans [8] = assay: Upregulation of Phosphoglycerate mutase expression in Candida albicans SC5314 at 200 uM after 24 hrs by MALDI-TOF MS; assay type: functional, organism-based; in short: as §2
Candida albicans [9] = assay: Downregulation of Glyceraldehyde-3-phosphate dehydrogenase expression in Candida albicans SC5314 at 40 uM after 24 hrs by MALDI-TOF MS; assay type: functional, organism-based; in short: as §1
Candida albicans [10] = assay: Induction of apoptosis in Candida albicans SC5314 at 40 uM after 24 hrs by TUNEL assay; assay type: functional
In short: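 After 24 h in farnesol (40, 100, 200 μM), cells were PBS-washed, fixed in 4% paraformaldehyde (pH 7.4) 1 h at 20°C, and permeabilized 2 min on ice. They were labeled with 9:1 label:enzyme TUNEL mix 1 h at 37°C in the dark and examined by fluorescence microscopy at 515–565 nm. Flow cytometry counted % positive of 30,000 gated cells, gates set by no-enzyme and DNase-treated controls.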

Candida albicans [11] = assay: Upregulation of Mitochondrial 2-enoyl thioester reductase expression in Candida albicans SC5314 at 200 uM after 24 hrs by MALDI-TOF MS; assay type: functional, organism-based; in short: as §2
Candida albicans [12] = assay: Upregulation of Branched chain amino acid transaminase expression in Candida albicans SC5314 at 40 uM after 24 hrs by MALDI-TOF MS; assay type: functional, organism-based; in short: as §1
Candida albicans [13] = assay: Downregulation of GRE3 expression in Candida albicans SC5314 at 40 uM after 24 hrs by MALDI-TOF MS; assay type: functional, organism-based; in short: as §1
Candida albicans [14] = assay: Induction of apoptosis in Candida albicans SC5314 assessed as activation of caspase activity at 40 uM after 3 hrs by Fluorescence analysis; assay type: functional
In short: (§4)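 Active caspases in farnesol-exposed cells (40, 100, 200 μM; methanol control, H2O2 positive control) were detected with a FLICA kit per manufacturer. Cells were examined by confocal microscopy, with green-fluorescing cells counted as caspase-positive and unstained cells as nonapoptotic. Percentage of positive cells was recorded.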

Candida albicans [15] = assay: Upregulation of NADH-cytochrome b5 reductase expression in Candida albicans SC5314 at 200 uM after 24 hrs by MALDI-TOF MS; assay type: functional, organism-based; in short: as §2
Candida albicans [16] = assay: Induction of apoptosis in Candida albicans SC5314 assessed as activation of caspase activity at 100 uM after 3 hrs by Fluorescence analysis; assay type: functional
In short: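 SC5314 grown overnight at 30°C (120 rpm) in yeast nitrogen base pH 7.0 with 50 mM glucose, PBS-washed, set to OD600 0.1, then exposed to farnesol (40, 100, 200 μM; methanol diluent). Active caspases detected in situ with a FLICA kit per the manufacturer; green cells imaged by confocal microscopy (Cy2/Cy3). Controls: methanol vehicle and hydrogen peroxide. Done on three or more occasions.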

Candida albicans [17] = assay: Upregulation of Pyruvate decarboxylase expression in Candida albicans SC5314 at 40 uM after 24 hrs by MALDI-TOF MS; assay type: functional, organism-based; in short: as §2
Candida albicans [18] = assay: Antiproliferative activity against Candida albicans SC5314 assessed as cell killing at 10 uM after 24 hrs by MTS assay; assay type: functional
In short: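 SC5314 grown overnight in YNB (pH 7.0) with 50 mM glucose at 30°C, 120 rpm, washed in PBS. Suspensions at 1 × 10⁷ cells/ml exposed to farnesol at final 0, 10, 40, 100, 200, 300 μM for 24 h at 30°C with shaking, with methanol vehicle controls. MTS reagent added for 4 h at 37°C, A490 read, and % killed cells calculated.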

Candida albicans [19] = assay: Downregulation of Heat shock protein 60 expression in Candida albicans SC5314 at 200 uM after 24 hrs by MALDI-TOF MS; assay type: functional, organism-based; in short: as §1
Candida albicans [20] = assay: Down regulation of in MCA1 expression in Candida albicans SC5314 at 40 uM after 4 hrs by quantitative PCR analysis; assay type: functional, organism-based
In short: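 Log-phase SC5314 exposed 4 h to farnesol (methanol vehicle control). cDNA diluted 1:20 and run in SYBR green real-time PCR: 15 min 95°C, then 35 cycles of 95°C 1 min, 58°C 30 s, 72°C 30 s, with a melt curve check. MCA1 level was calculated by 2^−ΔΔCT against ACT1 and RPP2B reference genes.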

Candida albicans [21] = assay: Induction of apoptosis in Candida albicans SC5314 assessed as activation of caspase activity at 200 uM after 3 hrs by Fluorescence analysis; assay type: functional; in short: as §4
Candida albicans [22] = assay: Upregulation of Coproporphyrinogen III oxidase expression in Candida albicans SC5314 at 40 uM after 24 hrs by MALDI-TOF MS; assay type: functional, organism-based; in short: as §1
Candida albicans [23] = assay: Induction of apoptosis in Candida albicans SC5314 assessed as cell death level at 200 uM after 3 hrs by Fluorescence analysis; assay type: functional; in short: as §3

CC(C)=CCC/C(C)=C/CC/C(C)=C/CO [FARNESOL]
Activity (Candida albicans [1]): Active | Activity (Candida albicans [2]): Active | Activity (Candida albicans [3]): Active | Activity (Candida albicans [4]): Active | Activity (Candida albicans [5]): 93% | Activity (Candida albicans [6]): Active | Activity (Candida albicans [7]): 20% | Activity (Candida albicans [8]): Active | Activity (Candida albicans [9]): Active | Activity (Candida albicans [10]): 2% | Activity (Candida albicans [11]): Active | Activity (Candida albicans [12]): Active | Activity (Candida albicans [13]): Active | Activity (Candida albicans [14]): 5% | Activity (Candida albicans [15]): Active | Activity (Candida albicans [16]): 13% | Activity (Candida albicans [17]): Active | Activity (Candida albicans [18]): <10% | Activity (Candida albicans [19]): Active | Activity (Candida albicans [20]): inactive | Activity (Candida albicans [21]): 84% | Activity (Candida albicans [22]): Active | Activity (Candida albicans [23]): 35%
